Data on eleven compounds can be found in ChEMBL document CHEMBL4017489, “Design, Synthesis, and Evaluation of New Selective NM23-H2 Binders as c-MYC Transcription Inhibitors via Disruption of the NM23-H2/G-Quadruplex Interaction” (J Med Chem, 2017).

pIC50, pKd: −log10 of the molar value. Activity calls are given as the source filed them. The rule behind the calls is not given here.

The nature of data set [1]: Binding affinity to Htg21 telomeric G-quadruplex DNA (unknown origin) at 40 uM after 30 mins by SPR analysis.
In data set [2] the target is T1, Nucleoside diphosphate kinase B (Homo sapiens, UniProt P22392). Kind of data set: Binding affinity to N-terminal NT-647-NHS labeled NM23-H2 (unknown origin) after 30 mins by MST analysis. An outline of the steps:
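NM23-H2 N-terminally labeled with RED-NHS dye (20 μM protein, 30 min dark, RT), free dye removed; 200 nM labeled protein with compound from 500 μM, 16 twofold steps, 30 min RT in 50 mM Tris-HCl pH 7.4, 150 mM NaCl, 10 mM MgCl2, 0.05% Tween-20; KD at half-plateau.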

Data set [3] is described as follows: Binding affinity to biotin-labeled 18-mer duplex DNA hairpin (unknown origin) at 40 uM after 30 mins by SPR analysis.
Data set [4] in a line: Binding affinity to biotin-labeled Pu22 c-myc G-quadruplex DNA (unknown origin) by SPR analysis.
In data set [5] the target is T1, Nucleoside diphosphate kinase B. As to the kind of experiment: Binding affinity to NM23-H2 (unknown origin) by SPR analysis.
For data set [6], the system named is SiHa. Kind of data set: Antitumor activity against human SiHa cells xenografted in BALB/C nude mouse assessed as tumor growth inhibition at 1 mg/kg, ip administered daily after 3 weeks relative to control. Type of data set: functional. As to conditions: 504 h, read-out: TGI.
For data set [7], the system named is SiHa. As to the kind of experiment: Antitumor activity against human SiHa cells xenografted in BALB/C nude mouse assessed as tumor weight at 1 mg/kg, ip administered daily after 3 weeks (reference value: 511.6 mg). Type of data set: functional.
The next data set has as its system Mus musculus. As to the kind of experiment: Toxicity in BALB/C nude mouse xenografted with human SiHa cells assessed as change in body weight at 1 mg/kg, ip administered daily after 3 weeks. Type of data set: organism-based. As to conditions: in vivo, 504 h. In a few lines:
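SiHa cells implanted in the right armpit of BALB/c nu/nu mice. At approximately 50 mm3, mice randomized (n = 8/group) to vehicle, compound 2.5 or 5.0 mg/kg, or doxorubicin 1.0 mg/kg, given ip daily for 3 weeks. Body weight and signs of pain, distress or discomfort monitored; tumors excised and weighed. Data given as mean ± SEM, t test against vehicle.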

Data set [8] has as its system SiHa. Kind of data set: Antiproliferative activity against human SiHa cells after 48 hrs by MTT assay. In kind it is functional, cell-based.
Data set [9] addresses T1, Nucleoside diphosphate kinase B. As to the kind of experiment: Binding affinity to NM23-H2 in human SiHa cells assessed as disruption of protein interaction with c-myc G-quadruplex DNA by measuring decrease in c-MYC mRNA level at 2 uM after 9 hrs by RT-PCR analysis. In kind it is cell-based. In a few lines: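 SiHa cells treated at 0, 0.5, 1.0, 2.0 μM for 9 h; TRIzol RNA, 1.5 μg reverse-transcribed with oligo(dT); semiquantitative PCR, 30 cycles, 58 °C annealing; bands normalized to β-actin, untreated 100%; three repeats.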

Data set [10] shares this target. As to the kind of experiment: Binding affinity to NM23-H2 in human SiHa cells assessed as disruption of protein interaction with c-myc G-quadruplex DNA by measuring decrease in c-MYC protein expresson at 2 uM after 48 hrs by Western blot analysis. Type of data set: cell-based. In a few lines: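 SiHa cells treated 48 h; lysates (30 μg) on 10% SDS-PAGE, nitrocellulose, anti-c-MYC overnight at 4 °C, HRP secondary, chemiluminescence; β-actin internal control; three repeats.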

Data set [11] has the same target. Kind of data set: Binding affinity to NM23-H2 (unknown origin) assessed as ratio of Kd for protein interaction with biotin-labeled Pu22 c-myc G-quadruplex DNA in presence and absence of compound after 1 hr by ELISA.
Data set [12] shares this target. As to the kind of experiment: Binding affinity to NM23-H2 (unknown origin) up to 40 uM by SPR analysis.

T1 sequence (P22392 whole entry): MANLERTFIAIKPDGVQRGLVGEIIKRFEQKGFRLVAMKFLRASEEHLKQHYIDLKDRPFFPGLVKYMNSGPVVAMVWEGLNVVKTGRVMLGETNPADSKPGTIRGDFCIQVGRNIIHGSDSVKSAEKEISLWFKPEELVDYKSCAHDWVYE

`CC(=O)Oc1ccc(/C=C2\CCn3c2nc2cc(NCCCN(C)C)c(F)cc2c3=O)cc1`: the result in data set [1] and in data set [3] was inactive. For the same compound, the figures for the pKd in [2], in data set [4] and in [5] were 4.72, 4.45 and 5.00, respectively.

With `COc1cccc2c1C(=O)c1c(O)c3c(c(O)c1C2=O)C[C@@](O)(C(=O)CO)C[C@@H]3O[C@H]1C[C@H](N)[C@H](O)[C@H](C)O1` [DOXORUBICIN], the inhibition in vivo at 1 mg/kg with SiHa [6] is 67.6%. For the same compound, the Activity is given as 165.9 mg in the data set with SiHa [7] and “Toxic” in the data set on Mus musculus.

On to `O=C(NCCCN1CCCC1)c1ccc(/C=C2\CCn3c2nc2cc(NCCN4CCCC4)c(F)cc2c3=O)cc1`, for which the outcome in data set [1] and in data set [3] was inactive. Also, in the data set on SiHa [8], the negative-log IC50 (pIC50) was 4.79. Also, the pKd was 4.74 in data set [2], 5.57 in data set [4] and 4.70 in data set [5]. The result in data set [9] and in data set [10] was Active.

As to `CCN(CC)CCCNC(=O)c1ccc(/C=C2\CCn3c2nc2cc(NCCN4CCCC4)c(F)cc2c3=O)cc1`, the results for the pKd in data set [4] and in data set [5] were 5.42 and 5.12, respectively.

As for `O=C(CCN1CCCC1)Nc1ccc(/C=C2\CCCn3c2nc2cc(NC(=O)CCN4CCCC4)ccc2c3=O)cc1`, the result in data set [1] and in data set [3] was inactive. For the same compound, the pKd in data set [2] was 4.61; in data set [5], 4.98. Also, the outcome in data set [9] and in data set [10] was Active. Also, the Ratio in [11] was found to be 2.3.

In the case of `CCN(CC)CCCNc1cc2nc3n(c(=O)c2cc1F)CC/C3=C\c1ccc(N(CC)CC)cc1`, the outcome in [1], in [12] and in [3] was inactive. The compound also showed a pKd in [2] of 4.31. For the same compound, the Ratio in data set [11] was 2.1 to 2.6.

For the compound `CCN(CC)CCCNc1cc2nc3n(c(=O)c2cc1F)CC/C3=C\c1ccc(OCc2ccccc2)cc1O`, the result in data set [1] and in data set [3] was inactive. Also, the pKd in [2] was 5.47; in [5], 5.34. Also, in [11], the Ratio was over 3.

Turning to `CN(C)CCCNc1cc2nc3n(c(=O)c2cc1F)CC/C3=C\c1ccc(/C=C/c2ccccn2)cc1`, the result in [1] and in data set [3] was inactive. Besides, the figures for the pKd in data set [2] and in data set [5] were 4.97 and 5.07, respectively. The Ratio in data set [11] is over 3.

`CCN(CC)CCCNc1cc2nc3n(c(=O)c2cc1F)CC/C3=C\c1ccc(/C=C/c2ccccn2)cc1`: the result in [1] and in data set [3] was inactive. Further, the pKd in data set [2] is 4.68; in data set [5] it was 4.86. Also, the Ratio in [11] was in the range of 2.1 to 2.6.

For the compound `CCN(CC)CCCNc1cc2nc3n(c(=O)c2cc1F)CC/C3=C\c1ccc(OCc2ccccc2)c(O)c1`, the outcome in data set [1] and in data set [3] was inactive. Besides, the negative logarithm of the Kd (pKd) in data set [2] is 4.59; in data set [5] it was 4.78. Moreover, the Ratio in [11] is over 3.

For the compound `O=c1c2cc(F)c(NCCCN3CCOCC3)cc2nc2n1CC/C2=C\c1ccc(OCc2ccccc2)cc1`, the outcome in data set [1] and in [3] was inactive. The pKd in data set [2] is 4.65; in data set [5] it was 4.74. For the same compound, in [11], the Ratio was 2.1 to 2.6.
